In ChEMBL document CHEMBL4196123, “Discovery of an Orally Bioavailable Dual PI3K/mTOR Inhibitor Based on Sulfonyl-Substituted Morpholinopyrimidines” (ACS Med Chem Lett, 2018):
Activity calls are given as the source filed them. The rule behind the calls is not given here.

How the values were obtained:
[1] = AUClast in CD1 mouse at 5 mg/kg, iv by LC-MS/MS analysis; type: ADME, organism-based; parameters: dose 5 mg/kg, time 0 - last, route intravenous; conditions: in vivo
T47D = experiment: Antiproliferative activity against human T47D cells harboring PI3KCA H1047R mutant after 72 hrs by MTT assay; type: functional, cell-based
Cytochrome P450 2D6 = Cytochrome P450 2D6 (Homo sapiens, UniProt P10635); experiment: Inhibition of CYP2D6 in human liver microsomes using bufuralol as substrate pretreated for 5 mins followed by NADPH addition and measured after 10 mins by LC-MS analysis; type: ADME
[2] = Oral bioavailability in CD1 mouse at 10 mg/kg administered via gavage by LC-MS/MS analysis; type: ADME, organism-based; conditions: in vivo
[3] = target: PI3-kinase p110-delta/p85-alpha (Homo sapiens, UniProt O00329); experiment: Inhibition of recombinant human full-length N-terminal His6-tagged p110delta/recombinant human full length p85alpha expressed in baculovirus infected Sf21 insect cells using PIP2 as substrate measured after 1 hr by Alexa633 Tracer-based fluorescence polarization assay
[4] = Half life in CD1 mouse at 5 mg/kg, iv by LC-MS/MS analysis; type: ADME, organism-based; conditions: in vivo
[5] = Volume of distribution at steady state in CD1 mouse at 5 mg/kg, iv by LC-MS/MS analysis; type: ADME, organism-based; conditions: in vivo, read-out: Vdss
Cytochrome P450 1A2 = Cytochrome P450 1A2 (Homo sapiens, UniProt P05177); experiment: Inhibition of CYP1A2 in human liver microsomes using phenacetin as substrate pretreated for 5 mins followed by NADPH addition and measured after 10 mins by LC-MS analysis; type: ADME
[6] = Apparent permeability across apical to basolateral side in human Caco2 cells measured after 90 mins by LC-MS/MS analysis; type: ADME, cell-based; conditions: Caco-2
[7] = target: PI3-kinase p110-alpha/p85-alpha (Homo sapiens, UniProt P42336, E542K); experiment: Inhibition of recombinant human His-tagged p85alpha/p110alpha E542K mutant expressed in insect cells
HT-29 [8] = experiment: Antitumor activity against human HT-29 cells harboring PIK3CA P449T mutant xenografted in Balb/c nu/nu mouse assessed as tumor growth inhibition at 3.75 mg/kg, po administered daily via gavage for 27 days relative to control; type: functional; conditions: HT-29, po, 648 h, read-out: TGI
How it was run: (§1)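 Balb/c nu/nu mice carrying HT-29 xenografts were dosed by daily oral gavage for 27 days, starting when mean tumor size was about 240 mm³; vehicle group as control. Tumor volume estimated over time, and TGI calculated after 27 days. Mean ± SEM, n = 6. Dunnett's multiple comparison test.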

[9] = target: Serine/threonine-protein kinase mTOR (Homo sapiens, UniProt P42345); experiment: Inhibition of recombinant human GST-tagged mTOR catalytic domain (1360 to 2549 residues) expressed in baculovirus expression system using GFP-4EBP1 as substrate measured after 1 hr by Lathascreen method
HUVEC = experiment: Cytotoxicity against HUVEC after 72 hrs by MTT assay; type: cell-based; conditions: Homo sapiens
Mus musculus = experiment: Toxicity in Balb/c nu/nu mouse xenografted with human HT-29 cells harboring PIK3CA P449T mutant assessed as survival at 7.5 mg/kg, po administered daily via gavage for 27 days measured post last dose; type: organism-based; conditions: in vivo, 648 h
How it was run: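 Balb/c nu/nu mice carrying HT-29 xenografts (PIK3CA P449T), dosed by daily oral gavage for 27 days starting when mean tumor size was about 240 mm³, alongside a vehicle group. Survival was recorded after the 27-day treatment. Body weight change was measured over time. n = 6 per group, mean ± SEM, Dunnett's multiple comparison test.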

Cytochrome P450 2C19 = Cytochrome P450 2C19 (Homo sapiens, UniProt P33261); experiment: Inhibition of CYP2C19 in human liver microsomes using S-Mephenytoin as substrate pretreated for 5 mins followed by NADPH addition and measured after 45 mins by LC-MS analysis; type: ADME
[10] = target: Serine/threonine-protein kinase ATR (Homo sapiens) (UniProt Q13535); experiment: Inhibition of ATR in human HT-29 cells assessed as reduction in camptothecin-induced Chk1 phosphorylation at Ser345 residue at 10 uM pretreated for 1 hr followed by camptothecin addition; type: cell-based
How it was run: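 HT-29 cells were pretreated with compound for 1 h, then exposed to camptothecin to induce DNA damage. ATR activity was read as phosphorylation of its substrate Chk1, with total Chk1 and β-actin as internal controls. […] served as reference inhibitor.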

[11] = Intrinsic clearance in human liver microsomes at […] pretreated up to 45 mins followed by NADPH addition and measured by LC-MS/MS analysis; type: ADME, microsome; conditions: read-out: CLH
Cytochrome P450 2C9 = Cytochrome P450 2C9 (Homo sapiens, UniProt P11712); experiment: Inhibition of CYP2C9 in human liver microsomes using diclofenac as substrate pretreated for 5 mins followed by NADPH addition and measured after 10 mins by LC-MS analysis; type: ADME
[12] = Clearance in CD1 mouse at 5 mg/kg, iv by LC-MS/MS analysis; type: ADME, organism-based; conditions: in vivo
[13] = Cmax in CD1 mouse at 10 mg/kg, po administered via gavage by LC-MS/MS analysis; type: ADME, organism-based; parameters: dose 10 mg/kg, route oral; conditions: in vivo
PI3K p110 beta/p85 alpha = PI3K p110 beta/p85 alpha (Homo sapiens, UniProt P42338); experiment: Inhibition of recombinant human full-length N-terminal His6-tagged p110beta/recombinant human full length p85alpha expressed in baculovirus infected Sf21 insect cells using PIP2 as substrate measured after 1 hr by Alexa633 Tracer-based fluorescence polarization assay
Cytochrome P450 2C8 = Cytochrome P450 2C8 (Homo sapiens, UniProt P10632); experiment: Inhibition of CYP2C8 in human liver microsomes using paclitaxel as substrate pretreated for 5 mins followed by NADPH addition and measured after 10 mins by LC-MS analysis; type: ADME
[14] = Apparent permeability across basolateral to apical side in human Caco2 cells measured after 90 mins by LC-MS/MS analysis; type: ADME, cell-based; conditions: Caco-2
[15] = AUClast in CD1 mouse at 10 mg/kg, po administered via gavage by LC-MS/MS analysis; type: ADME, organism-based; parameters: dose 10 mg/kg, time 0 - last, route oral; conditions: in vivo
[16] = Efflux ratio of apparent permeability from basolateral to apical side over apical to basolateral side in human Caco2 cells after 90 mins by LC-MS/MS analysis; type: ADME, cell-based; conditions: Caco-2
MCF7 = experiment: Antiproliferative activity against human MCF7 cells harboring PIK3CA E545K mutant after 72 hrs by MTT assay; type: functional, cell-based; conditions: MCF7, 72 h
Cytochrome P450 2B6 = Cytochrome P450 2B6 (Homo sapiens, UniProt P20813); experiment: Inhibition of CYP2B6 in human liver microsomes using bupropion as substrate pretreated for 5 mins followed by NADPH addition and measured after 10 mins by LC-MS analysis; type: ADME
[17] = Inhibition of PI3K in human PC3 cells assessed as reduction in AKT phosphorylation at Ser473 measured after 2 hrs by fluorescence assay; type: cell-based; conditions: PC-3, 2 h
HT-29 [18] = experiment: Antitumor activity against human HT-29 cells harboring PIK3CA P449T mutant xenografted in Balb/c nu/nu mouse assessed as tumor growth inhibition at 7.5 mg/kg, po administered daily via gavage for 27 days relative to control; type: functional; conditions: HT-29, po, 648 h, read-out: TGI; how it was run: as §1
[19] = Half life in CD1 mouse at 10 mg/kg, po administered via gavage by LC-MS/MS analysis; type: ADME, organism-based; conditions: in vivo

Chain of Cytochrome P450 2C9 (P11712 whole entry): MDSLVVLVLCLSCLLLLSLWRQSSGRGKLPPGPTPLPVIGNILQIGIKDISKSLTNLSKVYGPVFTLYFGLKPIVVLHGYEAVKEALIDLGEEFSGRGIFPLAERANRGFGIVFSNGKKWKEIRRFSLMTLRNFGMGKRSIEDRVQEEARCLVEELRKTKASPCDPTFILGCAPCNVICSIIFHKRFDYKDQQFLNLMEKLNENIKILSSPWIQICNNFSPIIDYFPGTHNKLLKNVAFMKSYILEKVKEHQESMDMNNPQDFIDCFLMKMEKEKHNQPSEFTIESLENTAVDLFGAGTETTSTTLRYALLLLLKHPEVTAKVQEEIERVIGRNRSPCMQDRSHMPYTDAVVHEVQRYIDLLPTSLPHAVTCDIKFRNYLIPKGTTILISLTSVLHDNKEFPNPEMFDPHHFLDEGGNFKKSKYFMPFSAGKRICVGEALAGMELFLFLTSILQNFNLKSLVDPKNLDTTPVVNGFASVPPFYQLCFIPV
Chain of Cytochrome P450 2D6 (P10635 whole entry): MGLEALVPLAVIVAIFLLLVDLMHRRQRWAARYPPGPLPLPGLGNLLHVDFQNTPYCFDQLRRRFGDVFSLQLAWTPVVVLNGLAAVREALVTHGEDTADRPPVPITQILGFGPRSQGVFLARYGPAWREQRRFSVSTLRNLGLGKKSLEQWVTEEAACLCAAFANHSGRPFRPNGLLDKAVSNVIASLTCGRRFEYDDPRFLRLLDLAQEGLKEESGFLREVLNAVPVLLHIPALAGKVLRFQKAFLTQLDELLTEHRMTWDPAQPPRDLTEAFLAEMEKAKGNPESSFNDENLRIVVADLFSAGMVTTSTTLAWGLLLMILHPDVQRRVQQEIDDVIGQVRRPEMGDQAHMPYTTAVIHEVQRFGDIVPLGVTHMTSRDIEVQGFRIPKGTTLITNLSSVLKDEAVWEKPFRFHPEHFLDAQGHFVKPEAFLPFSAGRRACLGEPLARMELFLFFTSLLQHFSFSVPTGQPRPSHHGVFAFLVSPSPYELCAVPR
Chain of Serine/threonine-protein kinase ATR (Homo sapiens) (Q13535 whole entry, looked up): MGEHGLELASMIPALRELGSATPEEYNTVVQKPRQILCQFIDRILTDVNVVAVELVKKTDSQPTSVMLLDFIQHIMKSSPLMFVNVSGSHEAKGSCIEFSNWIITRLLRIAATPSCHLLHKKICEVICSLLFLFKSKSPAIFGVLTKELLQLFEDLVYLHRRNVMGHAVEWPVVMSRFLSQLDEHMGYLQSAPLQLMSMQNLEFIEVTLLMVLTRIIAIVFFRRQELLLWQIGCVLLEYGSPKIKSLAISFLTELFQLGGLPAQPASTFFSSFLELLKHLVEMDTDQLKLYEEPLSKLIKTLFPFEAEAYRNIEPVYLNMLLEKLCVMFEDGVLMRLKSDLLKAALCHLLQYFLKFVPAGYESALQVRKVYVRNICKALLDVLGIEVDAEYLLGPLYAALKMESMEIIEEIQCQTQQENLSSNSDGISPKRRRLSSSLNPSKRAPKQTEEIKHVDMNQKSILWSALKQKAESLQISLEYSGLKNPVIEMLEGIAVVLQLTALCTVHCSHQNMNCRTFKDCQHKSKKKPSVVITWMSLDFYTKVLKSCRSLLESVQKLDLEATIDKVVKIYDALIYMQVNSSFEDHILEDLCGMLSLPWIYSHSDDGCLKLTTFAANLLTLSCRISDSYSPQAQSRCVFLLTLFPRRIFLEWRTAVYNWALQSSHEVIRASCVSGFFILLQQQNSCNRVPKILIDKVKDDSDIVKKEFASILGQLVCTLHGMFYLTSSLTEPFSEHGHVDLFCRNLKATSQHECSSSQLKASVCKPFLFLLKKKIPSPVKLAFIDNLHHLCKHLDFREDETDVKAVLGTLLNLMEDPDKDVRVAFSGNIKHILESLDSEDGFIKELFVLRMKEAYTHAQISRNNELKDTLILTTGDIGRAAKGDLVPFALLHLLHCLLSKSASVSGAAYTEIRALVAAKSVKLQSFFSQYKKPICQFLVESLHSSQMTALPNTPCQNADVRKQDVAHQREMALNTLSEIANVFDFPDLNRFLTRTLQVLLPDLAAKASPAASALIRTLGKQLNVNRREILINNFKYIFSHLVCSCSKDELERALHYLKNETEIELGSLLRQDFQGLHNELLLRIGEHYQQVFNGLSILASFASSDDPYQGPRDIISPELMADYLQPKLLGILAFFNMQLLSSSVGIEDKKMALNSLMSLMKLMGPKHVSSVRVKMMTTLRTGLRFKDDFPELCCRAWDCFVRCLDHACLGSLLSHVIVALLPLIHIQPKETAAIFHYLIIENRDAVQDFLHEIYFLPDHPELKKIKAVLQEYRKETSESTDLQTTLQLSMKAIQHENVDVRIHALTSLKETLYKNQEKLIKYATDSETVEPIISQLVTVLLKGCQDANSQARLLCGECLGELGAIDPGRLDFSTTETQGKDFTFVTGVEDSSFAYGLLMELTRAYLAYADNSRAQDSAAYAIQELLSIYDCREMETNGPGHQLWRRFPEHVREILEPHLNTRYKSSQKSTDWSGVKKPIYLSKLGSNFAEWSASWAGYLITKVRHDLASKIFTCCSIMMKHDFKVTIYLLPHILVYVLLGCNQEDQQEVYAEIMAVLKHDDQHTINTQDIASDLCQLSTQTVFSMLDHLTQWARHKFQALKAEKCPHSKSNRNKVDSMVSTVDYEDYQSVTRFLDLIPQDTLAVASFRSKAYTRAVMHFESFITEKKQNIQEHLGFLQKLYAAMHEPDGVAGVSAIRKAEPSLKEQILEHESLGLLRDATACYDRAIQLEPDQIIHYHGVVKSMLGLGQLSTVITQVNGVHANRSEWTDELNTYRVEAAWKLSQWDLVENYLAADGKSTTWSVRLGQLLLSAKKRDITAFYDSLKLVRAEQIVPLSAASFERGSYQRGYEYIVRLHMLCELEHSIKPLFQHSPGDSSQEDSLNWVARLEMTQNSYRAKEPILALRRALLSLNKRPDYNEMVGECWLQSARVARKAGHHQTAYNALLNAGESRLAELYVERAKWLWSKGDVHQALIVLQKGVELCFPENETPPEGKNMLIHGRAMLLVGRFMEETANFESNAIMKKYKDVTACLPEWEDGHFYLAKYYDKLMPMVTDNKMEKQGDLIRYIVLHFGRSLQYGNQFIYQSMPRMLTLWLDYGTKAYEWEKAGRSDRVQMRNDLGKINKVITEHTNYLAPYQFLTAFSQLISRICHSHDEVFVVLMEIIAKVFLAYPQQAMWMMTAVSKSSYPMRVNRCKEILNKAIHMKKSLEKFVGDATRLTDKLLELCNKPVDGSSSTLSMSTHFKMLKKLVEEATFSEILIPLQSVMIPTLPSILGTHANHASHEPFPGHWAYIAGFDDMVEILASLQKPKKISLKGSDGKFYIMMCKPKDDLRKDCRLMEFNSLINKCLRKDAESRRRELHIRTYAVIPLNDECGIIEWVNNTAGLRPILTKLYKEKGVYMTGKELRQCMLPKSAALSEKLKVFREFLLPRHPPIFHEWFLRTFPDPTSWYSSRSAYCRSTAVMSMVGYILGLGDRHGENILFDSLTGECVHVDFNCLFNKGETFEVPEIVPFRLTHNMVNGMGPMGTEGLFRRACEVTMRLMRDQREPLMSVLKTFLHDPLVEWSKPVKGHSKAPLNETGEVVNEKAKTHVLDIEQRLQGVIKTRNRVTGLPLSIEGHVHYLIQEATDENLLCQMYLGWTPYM
Chain of Cytochrome P450 2C8 (P10632 whole entry): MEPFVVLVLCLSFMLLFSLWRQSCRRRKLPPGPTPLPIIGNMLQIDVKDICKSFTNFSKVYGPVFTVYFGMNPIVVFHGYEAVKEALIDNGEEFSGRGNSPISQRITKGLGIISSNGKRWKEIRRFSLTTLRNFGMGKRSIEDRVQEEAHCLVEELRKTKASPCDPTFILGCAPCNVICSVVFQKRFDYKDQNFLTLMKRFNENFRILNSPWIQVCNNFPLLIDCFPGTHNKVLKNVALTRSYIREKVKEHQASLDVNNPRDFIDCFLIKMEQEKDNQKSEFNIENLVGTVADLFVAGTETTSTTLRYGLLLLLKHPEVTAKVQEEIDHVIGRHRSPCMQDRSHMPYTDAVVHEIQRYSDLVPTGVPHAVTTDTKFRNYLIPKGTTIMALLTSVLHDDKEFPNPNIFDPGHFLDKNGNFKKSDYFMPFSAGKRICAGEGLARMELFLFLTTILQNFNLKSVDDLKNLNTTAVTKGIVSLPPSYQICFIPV
Chain of Cytochrome P450 1A2 (P05177 whole entry): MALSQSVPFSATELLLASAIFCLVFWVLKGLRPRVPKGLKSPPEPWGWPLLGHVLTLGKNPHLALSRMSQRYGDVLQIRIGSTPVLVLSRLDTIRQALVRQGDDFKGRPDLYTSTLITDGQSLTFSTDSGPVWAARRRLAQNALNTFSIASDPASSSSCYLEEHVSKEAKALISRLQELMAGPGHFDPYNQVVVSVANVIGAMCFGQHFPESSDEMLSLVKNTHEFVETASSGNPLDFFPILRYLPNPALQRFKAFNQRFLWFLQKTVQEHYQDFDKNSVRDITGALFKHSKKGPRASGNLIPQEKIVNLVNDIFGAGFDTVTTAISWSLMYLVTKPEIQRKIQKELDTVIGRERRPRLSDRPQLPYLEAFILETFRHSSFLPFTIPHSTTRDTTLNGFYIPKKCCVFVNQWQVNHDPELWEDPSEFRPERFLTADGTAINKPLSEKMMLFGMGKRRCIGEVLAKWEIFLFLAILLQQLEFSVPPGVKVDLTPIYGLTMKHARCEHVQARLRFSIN

Structure (SMILES): C[C@H]1COCCN1c1nc(-c2cnc(N)cc2F)cc(C2(S(C)(=O)=O)CC2)n1
- AUC(0-t) [1]: 5440 ng·h/mL
- IC50 (T47D): 30 nM
- IC50 (Cytochrome P450 2D6): > 10000 nM
- bioavailability [2]: 94.6%
- IC50 [3]: 46 nM
- half-life [4]: 1.59 h
- Vd [5]: 1.4 L/kg
- IC50 (Cytochrome P450 1A2): > 10000 nM
- Papp A→B at 1.5 h [6]: > 10 ×10⁻⁶ cm/s
- IC50 [7]: 11 nM
- inhibition in vivo at 3.75 mg/kg (HT-29 [8]): 54.4%
- IC50 [9]: 186 nM
- IC50 (HUVEC): 108 nM
- Activity (Mus musculus): Non-Toxic
- IC50 (Cytochrome P450 2C19): > 10000 nM
- inhibition [10]: Active
- CLint scaled [11]: 5 to 16 mL/min/kg
- IC50 (Cytochrome P450 2C9): > 10000 nM
- clearance [12]: 15.2 mL/min/kg
- Cmax [13]: 2980 ng/mL
- IC50 (PI3K p110 beta/p85 alpha): 376 nM
- IC50 (Cytochrome P450 2C8): > 10000 nM
- Papp B→A at 1.5 h [14]: > 10 ×10⁻⁶ cm/s
- AUC(0-t) [15]: 10400 ng·h/mL
- efflux ratio at 1.5 h [16]: 0.66
- IC50 (MCF7): 11 nM
- IC50 (Cytochrome P450 2B6): > 10000 nM
- IC50 [17]: 196 nM
- inhibition in vivo at 7.5 mg/kg (HT-29 [18]): 72.9%
- half-life [19]: 2.87 h
